The values below come from ChEMBL document CHEMBL1141182, “Selective benzopyranone and pyrimido[2,1-a]isoquinolin-4-one inhibitors of DNA-dependent protein kinase: synthesis, structure-activity studies, and radiosensitization of a human tumor cell line in vitro” (J Med Chem, 2005).

By IC50 is commonly meant the concentration that gives 50% inhibition. Low readings indicate greater potency in that assay, high ones weaker potency in that assay.

SMILES strings stand for the structures.

The target of the first assay is DNA-dependent protein kinase catalytic subunit (Homo sapiens, UniProt P78527). The assay is described as follows: Inhibition of DNA dependent protein kinase isolated from HeLa cells. In kind it is cell-free.
Chain of DNA-dependent protein kinase catalytic subunit (P78527 whole entry): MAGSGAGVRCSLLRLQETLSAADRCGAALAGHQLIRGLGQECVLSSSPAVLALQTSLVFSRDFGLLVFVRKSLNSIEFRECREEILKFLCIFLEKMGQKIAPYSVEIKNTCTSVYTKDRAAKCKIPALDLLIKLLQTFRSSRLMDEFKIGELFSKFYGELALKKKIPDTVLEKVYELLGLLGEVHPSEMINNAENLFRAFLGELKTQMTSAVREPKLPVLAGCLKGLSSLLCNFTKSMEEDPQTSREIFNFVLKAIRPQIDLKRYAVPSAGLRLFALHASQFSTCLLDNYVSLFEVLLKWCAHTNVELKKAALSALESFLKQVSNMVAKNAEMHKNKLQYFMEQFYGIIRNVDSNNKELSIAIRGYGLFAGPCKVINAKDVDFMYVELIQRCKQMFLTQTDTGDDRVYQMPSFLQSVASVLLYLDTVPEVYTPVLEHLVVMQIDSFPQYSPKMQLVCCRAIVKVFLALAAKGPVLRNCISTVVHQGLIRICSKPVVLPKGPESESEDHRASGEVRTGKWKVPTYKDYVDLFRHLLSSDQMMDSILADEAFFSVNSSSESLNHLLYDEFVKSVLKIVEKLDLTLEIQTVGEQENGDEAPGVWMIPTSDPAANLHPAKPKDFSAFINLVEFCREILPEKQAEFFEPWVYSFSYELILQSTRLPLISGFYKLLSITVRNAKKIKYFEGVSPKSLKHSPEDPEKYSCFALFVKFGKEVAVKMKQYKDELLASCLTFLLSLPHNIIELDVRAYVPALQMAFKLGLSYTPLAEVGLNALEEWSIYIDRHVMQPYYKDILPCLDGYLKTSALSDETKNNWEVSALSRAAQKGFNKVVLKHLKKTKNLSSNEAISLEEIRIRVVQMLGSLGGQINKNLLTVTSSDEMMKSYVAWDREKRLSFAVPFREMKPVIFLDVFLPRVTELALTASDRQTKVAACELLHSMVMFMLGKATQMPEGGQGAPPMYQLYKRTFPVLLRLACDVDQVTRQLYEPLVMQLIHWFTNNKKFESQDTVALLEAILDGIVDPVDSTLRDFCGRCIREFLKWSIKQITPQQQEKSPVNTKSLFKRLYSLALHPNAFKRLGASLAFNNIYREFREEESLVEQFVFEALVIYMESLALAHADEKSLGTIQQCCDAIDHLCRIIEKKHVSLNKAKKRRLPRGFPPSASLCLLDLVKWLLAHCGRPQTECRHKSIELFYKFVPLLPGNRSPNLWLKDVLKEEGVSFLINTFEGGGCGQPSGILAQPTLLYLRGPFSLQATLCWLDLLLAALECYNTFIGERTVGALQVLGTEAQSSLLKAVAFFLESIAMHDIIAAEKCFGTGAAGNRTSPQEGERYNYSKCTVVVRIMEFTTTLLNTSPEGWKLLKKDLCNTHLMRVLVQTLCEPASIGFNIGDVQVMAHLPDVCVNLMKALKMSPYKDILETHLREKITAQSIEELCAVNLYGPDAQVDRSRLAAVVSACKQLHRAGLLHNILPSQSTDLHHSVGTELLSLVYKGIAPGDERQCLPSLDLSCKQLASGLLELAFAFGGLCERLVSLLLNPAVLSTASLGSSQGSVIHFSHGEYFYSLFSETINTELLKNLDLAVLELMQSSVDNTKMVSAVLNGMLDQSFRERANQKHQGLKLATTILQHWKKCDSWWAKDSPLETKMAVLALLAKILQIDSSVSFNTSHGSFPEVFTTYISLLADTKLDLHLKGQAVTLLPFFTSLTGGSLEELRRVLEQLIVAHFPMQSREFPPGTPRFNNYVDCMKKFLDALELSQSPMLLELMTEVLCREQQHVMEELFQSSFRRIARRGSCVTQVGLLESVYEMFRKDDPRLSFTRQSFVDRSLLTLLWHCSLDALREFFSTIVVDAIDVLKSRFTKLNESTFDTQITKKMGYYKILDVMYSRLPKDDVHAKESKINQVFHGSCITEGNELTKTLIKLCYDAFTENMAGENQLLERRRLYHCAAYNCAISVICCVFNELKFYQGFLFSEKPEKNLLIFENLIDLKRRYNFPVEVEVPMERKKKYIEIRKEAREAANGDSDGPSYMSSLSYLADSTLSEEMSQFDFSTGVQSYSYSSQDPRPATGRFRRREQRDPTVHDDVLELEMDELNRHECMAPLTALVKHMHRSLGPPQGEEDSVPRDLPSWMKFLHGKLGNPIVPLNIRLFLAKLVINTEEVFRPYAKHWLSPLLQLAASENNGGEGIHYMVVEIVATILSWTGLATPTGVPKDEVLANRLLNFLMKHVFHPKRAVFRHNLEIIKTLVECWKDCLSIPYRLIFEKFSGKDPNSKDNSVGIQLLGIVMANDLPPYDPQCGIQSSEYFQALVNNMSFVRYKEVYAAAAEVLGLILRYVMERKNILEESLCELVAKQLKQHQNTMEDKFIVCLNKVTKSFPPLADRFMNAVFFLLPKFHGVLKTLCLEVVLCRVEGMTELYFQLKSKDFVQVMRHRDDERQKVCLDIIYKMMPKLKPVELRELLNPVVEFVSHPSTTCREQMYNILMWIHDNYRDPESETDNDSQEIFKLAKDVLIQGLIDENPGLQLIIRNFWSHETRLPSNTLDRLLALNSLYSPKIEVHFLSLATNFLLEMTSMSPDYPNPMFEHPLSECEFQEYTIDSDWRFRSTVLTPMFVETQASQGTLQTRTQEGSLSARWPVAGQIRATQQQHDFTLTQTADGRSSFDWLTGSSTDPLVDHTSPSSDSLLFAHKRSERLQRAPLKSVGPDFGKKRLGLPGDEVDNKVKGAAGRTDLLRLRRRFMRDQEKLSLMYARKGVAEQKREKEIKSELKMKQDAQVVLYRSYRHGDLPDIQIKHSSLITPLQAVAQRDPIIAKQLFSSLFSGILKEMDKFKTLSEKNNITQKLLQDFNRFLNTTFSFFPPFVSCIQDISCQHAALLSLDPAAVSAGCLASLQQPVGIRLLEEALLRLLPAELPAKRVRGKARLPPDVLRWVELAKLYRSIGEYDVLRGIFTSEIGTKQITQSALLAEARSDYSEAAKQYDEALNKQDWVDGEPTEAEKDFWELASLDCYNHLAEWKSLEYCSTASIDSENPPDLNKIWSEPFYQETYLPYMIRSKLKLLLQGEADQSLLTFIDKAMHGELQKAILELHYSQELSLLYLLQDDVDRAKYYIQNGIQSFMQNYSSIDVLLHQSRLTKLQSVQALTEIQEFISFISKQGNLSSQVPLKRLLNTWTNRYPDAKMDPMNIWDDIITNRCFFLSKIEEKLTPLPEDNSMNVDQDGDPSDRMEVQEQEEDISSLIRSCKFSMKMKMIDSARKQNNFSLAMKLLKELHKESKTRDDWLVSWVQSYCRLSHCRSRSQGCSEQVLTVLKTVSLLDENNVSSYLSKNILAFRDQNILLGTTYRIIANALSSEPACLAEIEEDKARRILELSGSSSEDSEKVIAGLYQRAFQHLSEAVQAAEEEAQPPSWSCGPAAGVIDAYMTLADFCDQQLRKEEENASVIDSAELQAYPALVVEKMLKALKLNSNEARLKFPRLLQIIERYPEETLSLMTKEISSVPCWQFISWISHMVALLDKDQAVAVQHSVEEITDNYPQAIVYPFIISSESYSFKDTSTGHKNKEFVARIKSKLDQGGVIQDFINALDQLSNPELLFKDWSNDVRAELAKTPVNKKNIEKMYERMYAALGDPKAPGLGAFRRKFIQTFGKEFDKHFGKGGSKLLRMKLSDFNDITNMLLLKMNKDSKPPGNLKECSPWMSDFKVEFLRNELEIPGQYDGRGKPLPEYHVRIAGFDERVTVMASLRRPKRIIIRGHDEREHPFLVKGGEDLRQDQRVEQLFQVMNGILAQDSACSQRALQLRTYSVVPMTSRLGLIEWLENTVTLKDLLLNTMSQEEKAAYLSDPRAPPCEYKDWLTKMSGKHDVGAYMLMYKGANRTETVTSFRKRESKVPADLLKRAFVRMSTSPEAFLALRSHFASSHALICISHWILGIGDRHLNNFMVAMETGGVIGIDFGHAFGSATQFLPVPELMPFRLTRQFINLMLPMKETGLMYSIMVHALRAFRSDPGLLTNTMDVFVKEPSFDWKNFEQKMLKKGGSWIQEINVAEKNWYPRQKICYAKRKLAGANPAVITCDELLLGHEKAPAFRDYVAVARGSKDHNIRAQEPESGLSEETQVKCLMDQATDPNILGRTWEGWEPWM
Conditions: not given
`O=c1cc(-c2ccccc2Cl)oc2c1ccc1ccccc12` came in with an IC50 of over 10 µM.
Same read-out and setting: for `COc1ccc2c(=O)cc(N3CCOCC3)oc2c1` the value was 0.95 µM; for `COc1ccc2oc(=O)cc(N3CCOCC3)c2c1`, 1.75 µM; for `Nc1cccc(-c2cc(=O)c3ccc4ccccc4c3o2)c1`, over 10 µM.
The molecule `CC(C)(C)c1ccc(-c2cc(=O)c3ccc4ccccc4c3o2)cc1` returned an IC50 of over 10 µM.
The molecule `O=c1cc(N2CCOCC2)oc2cc3ccccc3cc12` gave an IC50 of 0.39 µM. This counts as sub-micromolar.
Molecule `O=c1cc(N2CCC(O)C2)oc2c1ccc1ccccc12` (stereo not given) yielded an IC50 of 9.27 µM. Against the preceding molecule, the IC50 is about 24-fold higher.
In turn, `O=c1cc(N2CCSCC2)oc2c(-c3ccccc3)cccc12` came in with an IC50 of 1.61 µM.
`C#CCCN(C)c1cc(=O)n2ccc3ccccc3c2n1` gave an IC50 of over 10 µM.
As to `O=c1cc(N2CCCCC2)oc2c(-c3ccccc3)cccc12`, half-maximal inhibition (IC50) was put at 4.67 µM.
Molecule `O=c1cc(N2CCCCC2)c2ccccc2o1` gave an IC50 of 8.81 µM.
In turn, `CC1(C)CN(c2cc(=O)n3ccc4ccccc4c3n2)CCO1` showed a half-inhibitory concentration (IC50) of 6.71 µM. This IC50 and that of the molecule before are within 1.5-fold of each other.
The molecule `S=c1cc(N2CCOCC2)oc2c1ccc1ccccc12` returned an IC50 of 0.26 µM.
Still for that read-out and setting: for `CC1(C)CN(c2cc(=O)c3ccc4ccccc4c3o2)CCO1` the value was 3.52 µM.
The molecule `COc1cccc2c(N3CCOCC3)cc(=O)oc12` had a half-inhibitory concentration (IC50) of 10.9 µM.
Regarding `C[C@@H]1CN(c2cc(=O)n3ccc4ccccc4c3n2)C[C@H](C)O1`, it took 3.25 µM to reach half-maximal inhibition (IC50).
In the case of `O=c1cc(-c2cccc([N+](=O)[O-])c2)oc2c1ccc1ccccc12`, the half-maximal inhibitory concentration (IC50) was over 10 µM.
Regarding `O=c1cc(NCCO)nc2c3ccccc3ccn12`, the 50% inhibitory concentration (IC50) was over 10 µM.
Take `COc1ccc2c(N3CCOCC3)cc(=O)oc2c1`: the IC50 is 11.3 µM. In other words, the double-digit micromolar range.
Molecule `O=c1cc(N2CCOCC2)c2cc3ccccc3cc2o1` yielded an IC50 of 3.24 µM.
Take `O=c1cc(N2CCOc3ccccc32)oc2c1ccc1ccccc12`: the concentration for half-maximal inhibition (IC50) is over 10 µM.
In turn, `O=c1cc(-c2cccnc2)oc2c1ccc1ccccc12` displayed a 50% inhibitory concentration (IC50) of 1.92 µM.
With `O=c1cc(-c2ccncc2)oc2c1ccc1ccccc12`, the IC50 was over 10 µM.
Still for that read-out and setting: for `O=c1cc(NCC(O)CO)nc2c3ccccc3ccn12` (stereo not given) the value was 8.46 µM; for `CC(O)CNc1cc(=O)n2ccc3ccccc3c2n1` (stereo not given), over 10 µM.
As to `O=c1cc(N2CCOCC2)c2c(ccc3ccccc32)o1`, the half-inhibitory concentration (IC50) came out at 1.9 µM.
On to `O=c1cc(NCC2CCCO2)nc2c3ccccc3ccn12` (stereo not given), for which the IC50 is over 10 µM.
As for `CN(CCO)c1cc(=O)n2ccc3ccccc3c2n1`, the IC50 is over 10 µM.
In the case of `O=c1cc(N(CCO)Cc2ccccc2)nc2c3ccccc3ccn12`, the IC50 was over 10 µM.
Take `O=c1cc(N2CCNCC2)oc2c1ccc1ccccc12`: the IC50 was over 10 µM.
Still for that read-out and setting: for `O=c1cc(N2CCCC2)nc2c3ccccc3ccn12` the value was 6.68 µM; for `O=c1cc(N2CCOCC2)nc2ccccn12`, 2 µM.
`O=c1cc(NCCOc2ccccc2Br)oc2c1ccc1ccccc12` yielded a 50% inhibitory concentration (IC50) of over 10 µM.
`O=c1cc(N2CCOCC2)oc2c3c(ccc12)CCCC3` yielded a concentration for half-maximal inhibition (IC50) of 0.36 µM.
On the same count and under the same terms, the value for `O=c1cc(N2CCSCC2)nc2c3ccccc3ccn12` was 1.69 µM; that for `O=c1cc(N2CCOCC2)nc2c3ccccc3ccn12` was 0.28 µM; that for `Nc1ccc(-c2cc(=O)c3ccc4ccccc4c3o2)cc1` was 7.7 µM.
As for `CN1CCN(c2cc(=O)n3ccc4ccccc4c3n2)CC1`, the 50% inhibitory concentration (IC50) is over 10 µM.
With `CC1CN(c2cc(=O)c3ccc4ccccc4c3o2)CC(C)O1` (stereo not given), the 50% inhibitory concentration (IC50) came out at 4.14 µM.
Still for that read-out and setting: for `CC1CCC(C)N(c2cc(=O)n3ccc4ccccc4c3n2)C1` (stereo not given) the value was over 10 µM.
For the molecule `O=c1cc(N2CCOCC2)c2cc(Cl)ccc2o1`, half-maximal inhibition (IC50) was put at 3.27 µM.
Take `Cc1cccc2c(=O)cc(N3CCOCC3)oc12`: the IC50 came out at 1.65 µM. This IC50 is about 2-fold lower than that of the molecule before.
Consider `O=c1cc(N2CCSCC2)c2cc3ccccc3cc2o1`, for which inhibition was half-maximal at 5.15 µM (IC50).
As to `CCC1CN(c2cc(=O)n3ccc4ccccc4c3n2)CCO1` (stereo not given), the concentration for half-maximal inhibition (IC50) was over 10 µM.
`O=c1cc(N2CCOC(CO)C2)nc2c3ccccc3ccn12` (stereo not given) gave an IC50 of over 10 µM.
In turn, `O=c1cc(N2CCCC2)oc2c1ccc1ccccc12` had a 50% inhibitory concentration (IC50) of 6.17 µM.
`COc1cccc2oc(=O)cc(N3CCOCC3)c12`: the concentration for half-maximal inhibition (IC50) is over 10 µM.
In turn, `O=c1cc(-c2ccc([N+](=O)[O-])cc2)oc2c1ccc1ccccc12` came in with an IC50 of over 10 µM.
The molecule `OCCOCC/N=c1\cc(O)c2ccc3ccccc3c2o1` returned a half-maximal inhibitory concentration (IC50) of over 10 µM.
Consider `O=c1cc(N2CC[C@@H](O)C2)nc2c3ccccc3ccn12`, for which the half-inhibitory concentration (IC50) was determined as 6.49 µM.
Still for that read-out and setting: for `O=c1cc(N(CCO)CCO)nc2c3ccccc3ccn12` the value was over 10 µM.
In turn, `CN(CC(O)c1ccccc1)c1cc(=O)n2ccc3ccccc3c2n1` (stereo not given) gave an IC50 of 10.5 µM. This lies in the double-digit micromolar range.
`O=c1cc(N2CCC[C@H](CO)C2)oc2c1ccc1ccccc12` yielded a half-maximal inhibitory concentration (IC50) of over 10 µM.
The molecule `O=c1cc(-c2ccc(F)cc2)oc2c1ccc1ccccc12` registered an IC50 of over 10 µM.
As for `O=c1cc(N2CCSCC2)oc2c1ccc1ccccc12`, the concentration for half-maximal inhibition (IC50) was found to be 1.38 µM.
As to `O=c1cc(N2CC=CC2)nc2c3ccccc3ccn12`, the 50% inhibitory concentration (IC50) was found to be 2.81 µM.
`Cc1ccc2oc(=O)cc(N3CCOCC3)c2c1`: inhibition was half-maximal at 5.35 µM (IC50).
For the molecule `O=c1cc(-c2ccccc2F)oc2c1ccc1ccccc12`, the IC50 was determined as 8.59 µM.
Regarding `O=c1cc(N2CCCOCC2)oc2c1ccc1ccccc12`, inhibition was half-maximal at 2.01 µM (IC50).
Turning to `O=c1cc(N2CCOCC2)c2ccccc2o1`, the IC50 is 4.82 µM.
`O=c1cc(N2CCCCC2)oc2c1ccc1ccccc12` came in with a 50% inhibitory concentration (IC50) of 3.81 µM. The IC50 values of the last two molecules are within 1.5-fold of each other.
Same read-out and setting: the value for `O=c1cc(-c2cccc(Cl)c2)oc2c1ccc1ccccc12` was over 10 µM; that for `O=c1cc(N2CCOCC2)oc2ccc(-c3ccccc3)cc12` was 2.24 µM; that for `Cc1cccc2c(N3CCOCC3)cc(=O)oc12` was 8.05 µM.
Still for that read-out and setting: for `Nc1ccccc1-c1cc(=O)c2ccc3ccccc3c2o1` the value was over 10 µM.
In turn, `O=c1cc(NCC(O)c2cccc(O)c2)nc2c3ccccc3ccn12` (stereo not given) gave an IC50 of over 10 µM.
In turn, `O=c1cc(-c2ccc(Cl)cc2)oc2c1ccc1ccccc12` yielded a 50% inhibitory concentration (IC50) of over 10 µM.
Turning to `O=c1cc(NCC2CCCO2)oc2c1ccc1ccccc12` (stereo not given), the 50% inhibitory concentration (IC50) was over 10 µM.
For `O=c1cc(-c2ccccc2[N+](=O)[O-])oc2c1ccc1ccccc12`, the half-inhibitory concentration (IC50) was over 10 µM.
For the molecule `O=c1cc(N2CC[S+]([O-])CC2)oc2c(-c3ccccc3)cccc12`, the IC50 stood at 5.71 µM.
The same measure, in the same setting: for `O=c1cc(N2C[C@H]3C[C@@H]2CO3)oc2c1ccc1ccccc12` the value was 3.19 µM; for `O=c1cc(-c2cccc(F)c2)oc2c1ccc1ccccc12`, 5.71 µM; for `CN1CCN(c2cc(=O)c3ccc4ccccc4c3o2)CC1`, over 10 µM.
For the molecule `COc1cccc2c(=O)cc(N3CCOCC3)oc12`, half-maximal inhibition (IC50) required 1.2 µM.
Same read-out and setting: for `O=c1cc(-c2ccccc2)oc2c1ccc1ccccc12` [ALPHA-NAPHTHOFLAVONE] the value was 4.98 µM; for `O=c1cc(-c2ccccc2)oc2ccccc12` [FLAVONE], over 10 µM.

A further assay concerns the target T1, Serine-protein kinase ATM (Homo sapiens, UniProt Q13315). Briefly: Inhibition of ATM kinase using rabbit polyclonal antisera. Further details: species or system Oryctolagus cuniculus. The note with it: target entry is the homologue from another species. A digest of the protocol:
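ATM kinase activity assayed following a previously published method, using rabbit polyclonal antisera raised against the COOH-terminal 400 amino acids of ATM.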
As for `O=c1cc(N2CCOCC2)oc2c(-c3ccccc3)cccc12` [LY-294002], the IC50 was over 100 µM.

The target in the next assay is Phosphatidylinositol 4,5-bisphosphate 3-kinase catalytic subunit alpha isoform (Homo sapiens, UniProt P42336). The assay is described as follows: Inhibition of Phosphatidylinositol 3-kinase.
Chain of Phosphatidylinositol 4,5-bisphosphate 3-kinase catalytic subunit alpha isoform (P42336 whole entry, canonical isoform): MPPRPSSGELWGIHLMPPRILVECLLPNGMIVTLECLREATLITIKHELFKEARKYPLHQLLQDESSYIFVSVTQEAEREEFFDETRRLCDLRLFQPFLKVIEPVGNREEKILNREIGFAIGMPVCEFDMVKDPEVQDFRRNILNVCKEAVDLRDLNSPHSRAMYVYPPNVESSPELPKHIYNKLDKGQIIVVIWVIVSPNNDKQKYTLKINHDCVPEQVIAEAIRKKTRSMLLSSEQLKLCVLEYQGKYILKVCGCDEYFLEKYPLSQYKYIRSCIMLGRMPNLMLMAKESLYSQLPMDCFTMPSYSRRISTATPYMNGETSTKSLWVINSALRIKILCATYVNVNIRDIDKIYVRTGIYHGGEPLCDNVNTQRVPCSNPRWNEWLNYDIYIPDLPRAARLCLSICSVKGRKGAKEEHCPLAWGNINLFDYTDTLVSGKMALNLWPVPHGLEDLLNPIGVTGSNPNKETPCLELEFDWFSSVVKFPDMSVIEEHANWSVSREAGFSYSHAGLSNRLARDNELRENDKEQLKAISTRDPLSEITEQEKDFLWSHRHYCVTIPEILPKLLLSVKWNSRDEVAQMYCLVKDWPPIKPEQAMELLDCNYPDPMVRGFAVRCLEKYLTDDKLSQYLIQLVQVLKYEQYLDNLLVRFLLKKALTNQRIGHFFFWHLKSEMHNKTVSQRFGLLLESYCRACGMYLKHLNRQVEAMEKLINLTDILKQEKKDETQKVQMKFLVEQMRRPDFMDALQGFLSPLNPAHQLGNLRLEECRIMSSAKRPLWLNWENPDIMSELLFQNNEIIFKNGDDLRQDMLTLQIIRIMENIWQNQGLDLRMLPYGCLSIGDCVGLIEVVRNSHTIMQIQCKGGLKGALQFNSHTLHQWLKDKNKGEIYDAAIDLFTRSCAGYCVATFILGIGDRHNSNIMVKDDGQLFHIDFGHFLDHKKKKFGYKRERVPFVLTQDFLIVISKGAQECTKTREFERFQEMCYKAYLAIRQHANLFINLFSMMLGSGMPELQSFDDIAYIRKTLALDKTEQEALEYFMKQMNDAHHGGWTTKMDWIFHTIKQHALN
Conditions: not given
An outline of the steps:
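PI 3-kinase assay run following a prior method, with baculovirus-derived recombinant human p110α and p85α.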
The molecule `O=c1cc(N2CCSCC2)oc2c(-c3ccccc3)cccc12` returned an IC50 of over 100 µM.
In turn, `O=c1cc(N2CCCCC2)oc2c(-c3ccccc3)cccc12` displayed an IC50 of over 100 µM.
Turning to `O=c1cc(N2CCOCC2)nc2c3ccccc3ccn12`, the IC50 is over 100 µM.
The molecule `CC1CN(c2cc(=O)c3ccc4ccccc4c3o2)CCO1` (stereo not given) returned an IC50 of 2.4 µM.

In a further assay the target is Serine/threonine-protein kinase mTOR (Homo sapiens, UniProt P42345). The assay is described as follows: Inhibition of mTOR protein isolated from HeLa cells.
Conditions: not given
A digest of the protocol: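 mTOR immunoprecipitated from HeLa cell cytoplasmic extract. Activity measured following a prior method, with recombinant PHAS-1 as substrate.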
In the case of `O=c1cc(N2CCOCC2)nc2c3ccccc3ccn12`, inhibition was half-maximal at 5.3 µM (IC50).
Molecule `CC1CN(c2cc(=O)c3ccc4ccccc4c3o2)CCO1` (stereo not given) displayed an IC50 of 4.8 µM.

The next assay has as its target T1, Serine-protein kinase ATM. The assay is described as follows: Inhibition of ATM kinase using rabbit polyclonal antisera; No inhibition observed at 100 uM. Further details: species or system Oryctolagus cuniculus. As to conditions: target entry is the homologue from another species.
Consider `O=c1cc(N2CCOCC2)oc2c1ccc1ccccc12`, for which the IC50 is over 100 µM.
On the same count and under the same terms, for `O=c1cc(N2CCOCC2)nc2c3ccccc3ccn12` the value was over 100 µM; for `CC1CN(c2cc(=O)c3ccc4ccccc4c3o2)CCO1` (stereo not given), over 100 µM.

The target in the next assay is T2, Serine/threonine-protein kinase ATR (Homo sapiens, UniProt Q13535). The assay is described as follows: Inhibition of ATR kinase using rabbit polyclonal antisera; No inhibition observed at 100 uM. More on the design: species or system Oryctolagus cuniculus. The note with it: target entry is the homologue from another species.
The molecule `O=c1cc(N2CCOCC2)oc2c1ccc1ccccc12` registered an IC50 of over 100 µM.
Still for that read-out and setting: the value for `O=c1cc(N2CCOCC2)nc2c3ccccc3ccn12` was over 100 µM.
Molecule `CC1CN(c2cc(=O)c3ccc4ccccc4c3o2)CCO1` (stereo not given) showed a 50% inhibitory concentration (IC50) of over 100 µM.

The target in the next assay is T2, Serine/threonine-protein kinase ATR. The assay is described as follows: Inhibition of ATR kinase using rabbit polyclonal antisera. Further details: species or system Oryctolagus cuniculus. The note with it: target entry is the homologue from another species. A digest of the protocol: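 ATR kinase activity measured following earlier published methods, using antisera raised against ATR amino acids 400–480.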
`O=c1cc(N2CCOCC2)oc2c(-c3ccccc3)cccc12` [LY-294002] showed an IC50 of over 100 µM.
